Converted amounts (≈) assume the structure as drawn.
Tests used:
Cryptococcus neoformans = experiment: Antifungal activity against Cryptococcus neoformans ATCC 32264; format: functional
Procedure, shortened: (§1)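 CLSI M27-A3 broth microdilution in RPMI-1640 buffered to pH 7.0 with MOPS. Inoculum 1-5 × 10^3 CFU/mL. Compound twofold dilutions from 250 to 0.24 µg/ml, final DMSO <1%. Incubated at 35 °C in a moist, dark chamber and read at 48 h. MIC is the lowest concentration giving total growth inhibition. For MFC, 5 µL from clear wells was plated in duplicate on SDA; MFC is the lowest concentration with no growth.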

[1] = test system: Trichophyton mentagrophytes; experiment: Antifungal activity against Trichophyton mentagrophytes ATCC 9972; format: functional
Procedure, shortened: (§2)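 Dermatophytes tested by CLSI M38-A2 microdilution in MOPS-buffered RPMI-1640 at pH 7.0. Inoculum 1-5 × 10^3 CFU/mL; compounds 250 to 0.24 µg/ml in twofold steps, final DMSO <1%. Incubated at 28 °C in a moist, dark chamber and read according to control growth. MIC is the lowest concentration with complete inhibition. MFC is the lowest concentration with no growth after duplicate subculture on SDA.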

Nannizzia gypsea = experiment: Antifungal activity against Microsporum gypseum C 115 2000; format: functional; procedure, shortened: as §2
MCF7 = experiment: Cytotoxicity against human MCF7 cells assessed as cell growth after 2 days by sulforhodamine B assay; format: functional; conditions: MCF7, 48 h
Procedure, shortened: (§3)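 NCI cell lines were run by the Monks method: cells were plated with compounds from DMSO stocks and incubated 2 days at 37 °C in 5% CO2, in duplicate. Cells were fixed with cold TCA, stained with 0.4% SRB, and the bound dye was solubilized in 10 mM tris-base and read at 515 nm. The zero-day control was subtracted, and GI50 was taken from the curves.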

NCI-H460 = experiment: Cytotoxicity against human H460 cells assessed as cell growth after 2 days by sulforhodamine B assay; format: functional; conditions: NCI-H460, 48 h; procedure, shortened: as §3
Candida tropicalis = experiment: Antifungal activity against Candida tropicalis C 131 2000; format: functional; procedure, shortened: as §1
Saccharomyces cerevisiae = experiment: Antifungal activity against Saccharomyces cerevisiae ATCC 9763; format: functional; procedure, shortened: as §1
Aspergillus niger = experiment: Antifungal activity against Aspergillus niger ATCC 9029; format: functional
Procedure, shortened: (§4)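 Broth microdilution per CLSI M38-A2 in RPMI-1640 with MOPS at pH 7.0. Inoculum 1-5 × 10^3 CFU/mL, with twofold compound dilutions spanning 250-0.24 µg/ml (final DMSO <1%). Plates incubated at 35 °C, moist and dark, and read when the control fungus had grown. MIC is total growth inhibition. MFC comes from subculturing clear wells in duplicate onto SDA.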

Trichophyton rubrum = experiment: Antifungal activity against Trichophyton rubrum C 113 2000; format: functional; procedure, shortened: as §2
Aspergillus fumigatus = experiment: Antifungal activity against Aspergillus fumigatus ATCC 26934; format: functional; procedure, shortened: as §4
SF-268 = experiment: Cytotoxicity against human SF268 cells assessed as cell growth after 2 days by sulforhodamine B assay; format: functional; conditions: SF-268, 48 h; procedure, shortened: as §3
[2] = Cytotoxicity against human erythrocytes assessed as hemolysis by spectrometric analysis; format: cell-based, Erythrocyte
Procedure, shortened: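 Human heparinized red blood cells were washed in PBS at pH 7.0 and suspended at 4% in sterile 5% glucose. Compounds from DMSO stocks were diluted in 5% glucose to final concentrations of 250 to 0.24 µg/ml and incubated with the cells at 37 °C. Released hemoglobin was read at 540 nm. HC50 is the concentration giving 50% lysis relative to the drug-free value.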

Aspergillus flavus = experiment: Antifungal activity against Aspergillus flavus ATCC 9170; format: functional; procedure, shortened: as §4
Candida albicans = experiment: Antifungal activity against Candida albicans ATCC 10213; format: functional; procedure, shortened: as §1

| Structure (SMILES) | MFC (Cryptococcus neoformans) | MIC (Cryptococcus neoformans) | MFC [1] | MIC [1] | MFC (Nannizzia gypsea) | MIC (Nannizzia gypsea) | GI50 (MCF7) | GI50 (NCI-H460) | MFC (Candida tropicalis) | MFC (Saccharomyces cerevisiae) | MIC (Saccharomyces cerevisiae) | MFC (Aspergillus niger) | MIC (Aspergillus niger) | MFC (Trichophyton rubrum) | MIC (Trichophyton rubrum) | MFC (Aspergillus fumigatus) | MIC (Aspergillus fumigatus) | GI50 (SF-268) | HC50 [2] | MFC (Aspergillus flavus) | other results |
| --- | --- | --- | --- | --- | --- | --- | --- | --- | --- | --- | --- | --- | --- | --- | --- | --- | --- | --- | --- | --- | --- |
| O=C1C(Cl)=C(Cl)C(=O)N1CCc1ccccc1 | 7.81 µg/mL (≈ 28.9 µM) | 7.81 µg/mL (≈ 28.9 µM) | 15.6 µg/mL (≈ 57.9 µM) | 7.81 µg/mL (≈ 28.9 µM) | 31.2 µg/mL (≈ 116 µM) | 15.6 µg/mL (≈ 57.9 µM) | > 10 µg/mL | > 10 µg/mL | 31.2 µg/mL (≈ 116 µM) | 7.81 µg/mL (≈ 28.9 µM) | 3.9 µg/mL (≈ 14.4 µM) | 31.2 µg/mL (≈ 116 µM) | 15.6 µg/mL (≈ 57.9 µM) | 7.81 µg/mL (≈ 28.9 µM) | 3.9 µg/mL (≈ 14.4 µM) | 15.6 µg/mL (≈ 57.9 µM) | 15.6 µg/mL (≈ 57.9 µM) | > 10 µg/mL | > 250 µg/mL | 15.6 µg/mL (≈ 57.9 µM) | MIC (Candida tropicalis): 15.6 µg/mL (≈ 57.9 µM); MIC (Aspergillus flavus): 15.6 µg/mL (≈ 57.9 µM); MFC (Candida albicans): 15.6 µg/mL (≈ 57.9 µM); MIC (Candida albicans): 7.81 µg/mL (≈ 28.9 µM) |
| O=C1C(Cl)=C(Cl)C(=O)N1CCCc1ccccc1 | 3.9 µg/mL (≈ 13.7 µM) | 3.9 µg/mL (≈ 13.7 µM) | 7.81 µg/mL (≈ 27.5 µM) | 3.9 µg/mL (≈ 13.7 µM) | 15.6 µg/mL (≈ 55 µM) | 15.6 µg/mL (≈ 55 µM) | > 10 µg/mL | > 10 µg/mL | 15.6 µg/mL (≈ 55 µM) | 3.9 µg/mL (≈ 13.7 µM) | 3.9 µg/mL (≈ 13.7 µM) | 15.6 µg/mL (≈ 55 µM) | 15.6 µg/mL (≈ 55 µM) | 7.81 µg/mL (≈ 27.5 µM) | 3.9 µg/mL (≈ 13.7 µM) | 31.2 µg/mL (≈ 110 µM) | 15.6 µg/mL (≈ 55 µM) | > 10 µg/mL | > 250 µg/mL | 31.2 µg/mL (≈ 110 µM) | MIC (Candida tropicalis): 7.81 µg/mL (≈ 27.5 µM); MIC (Aspergillus flavus): 15.6 µg/mL (≈ 55 µM); MFC (Candida albicans): 15.6 µg/mL (≈ 55 µM); MIC (Candida albicans): 7.81 µg/mL (≈ 27.5 µM) |
| O=C1C=CC(=O)N1c1ccc(Br)cc1 | 15.6 µg/mL (≈ 62 µM) | 7.81 µg/mL (≈ 31 µM) | 3.9 µg/mL (≈ 15.5 µM) | 1.95 µg/mL (≈ 7.74 µM) | 3.9 µg/mL (≈ 15.5 µM) | 3.9 µg/mL (≈ 15.5 µM) | > 10 µg/mL | > 10 µg/mL | 62.5 µg/mL (≈ 248 µM) | 15.6 µg/mL (≈ 62 µM) | 7.81 µg/mL (≈ 31 µM) | 62.5 µg/mL (≈ 248 µM) | 31.2 µg/mL (≈ 124 µM) | 3.9 µg/mL (≈ 15.5 µM) | 1.95 µg/mL (≈ 7.74 µM) | 62.5 µg/mL (≈ 248 µM) | 31.2 µg/mL (≈ 124 µM) | > 10 µg/mL | > 250 µg/mL | 62.5 µg/mL (≈ 248 µM) | MIC (Candida tropicalis): 15.6 µg/mL (≈ 62 µM); MIC (Aspergillus flavus): 31.2 µg/mL (≈ 124 µM); MFC (Candida albicans): 31.2 µg/mL (≈ 124 µM); MIC (Candida albicans): 15.6 µg/mL (≈ 62 µM) |
| Cc1ccccc1N1C(=O)C=CC1=O | 7.81 µg/mL (≈ 41.7 µM) | 7.81 µg/mL (≈ 41.7 µM) | 3.9 µg/mL (≈ 20.8 µM) | 1.95 µg/mL (≈ 10.4 µM) | 7.81 µg/mL (≈ 41.7 µM) | 3.9 µg/mL (≈ 20.8 µM) | > 10 µg/mL | > 10 µg/mL | 31.2 µg/mL (≈ 167 µM) | 7.81 µg/mL (≈ 41.7 µM) | 7.81 µg/mL (≈ 41.7 µM) | 62.5 µg/mL (≈ 334 µM) | 15.6 µg/mL (≈ 83.5 µM) | 3.9 µg/mL (≈ 20.8 µM) | 1.95 µg/mL (≈ 10.4 µM) | 125 µg/mL (≈ 668 µM) | 62.5 µg/mL (≈ 334 µM) | > 10 µg/mL | > 250 µg/mL | 62.5 µg/mL (≈ 334 µM) | MIC (Candida tropicalis): 15.6 µg/mL (≈ 83.5 µM); MIC (Aspergillus flavus): 62.5 µg/mL (≈ 334 µM); MFC (Candida albicans): 15.6 µg/mL (≈ 83.5 µM); MIC (Candida albicans): 15.6 µg/mL (≈ 83.5 µM) |
| O=C1C=CC(=O)N1c1ccccc1 | 62.5 µg/mL (≈ 361 µM) | 15.6 µg/mL (≈ 90.3 µM) | 7.81 µg/mL (≈ 45.1 µM) | 7.81 µg/mL (≈ 45.1 µM) | 15.6 µg/mL (≈ 90.3 µM) | 7.81 µg/mL (≈ 45.1 µM) | > 10 µg/mL | > 10 µg/mL | 15.6 µg/mL (≈ 90.3 µM) | 7.81 µg/mL (≈ 45.1 µM) | 3.9 µg/mL (≈ 22.5 µM) | 62.5 µg/mL (≈ 361 µM) | 31.2 µg/mL (≈ 180 µM) | 7.81 µg/mL (≈ 45.1 µM) | 3.9 µg/mL (≈ 22.5 µM) | > 250 µg/mL | 250 µg/mL (≈ 1440 µM) | > 10 µg/mL | > 250 µg/mL | 125 µg/mL (≈ 722 µM) | MIC (Aspergillus flavus): 62.5 µg/mL (≈ 361 µM); MFC (Candida albicans): 7.81 µg/mL (≈ 45.1 µM); MIC (Candida albicans): 3.9 µg/mL (≈ 22.5 µM) |
| CN1C(=O)C=CC1=O | 62.5 µg/mL (≈ 563 µM) | 15.6 µg/mL (≈ 141 µM) | 15.6 µg/mL (≈ 141 µM) | 7.81 µg/mL (≈ 70.3 µM) | 7.81 µg/mL (≈ 70.3 µM) | 7.81 µg/mL (≈ 70.3 µM) | > 10 µg/mL | > 10 µg/mL | 62.5 µg/mL (≈ 563 µM) | 15.6 µg/mL (≈ 141 µM) | 7.81 µg/mL (≈ 70.3 µM) | 15.6 µg/mL (≈ 141 µM) | 7.81 µg/mL (≈ 70.3 µM) | 15.6 µg/mL (≈ 141 µM) | 3.9 µg/mL (≈ 35.1 µM) | 62.5 µg/mL (≈ 563 µM) | 15.6 µg/mL (≈ 141 µM) | > 10 µg/mL | > 250 µg/mL | 31.2 µg/mL (≈ 281 µM) | MIC (Candida tropicalis): 31.2 µg/mL (≈ 281 µM); MIC (Aspergillus flavus): 15.6 µg/mL (≈ 141 µM); MFC (Candida albicans): 125 µg/mL (≈ 1130 µM); MIC (Candida albicans): 62.5 µg/mL (≈ 563 µM) |
| COc1cccc(N2C(=O)C=CC2=O)c1 | 7.81 µg/mL (≈ 38.4 µM) | 3.9 µg/mL (≈ 19.2 µM) | 3.9 µg/mL (≈ 19.2 µM) | 1.95 µg/mL (≈ 9.6 µM) | 7.81 µg/mL (≈ 38.4 µM) | 3.9 µg/mL (≈ 19.2 µM) | > 10 µg/mL | > 10 µg/mL | 62.5 µg/mL (≈ 308 µM) | 7.81 µg/mL (≈ 38.4 µM) | 3.9 µg/mL (≈ 19.2 µM) | 62.5 µg/mL (≈ 308 µM) | 31.2 µg/mL (≈ 154 µM) | 3.9 µg/mL (≈ 19.2 µM) | 1.95 µg/mL (≈ 9.6 µM) | 62.5 µg/mL (≈ 308 µM) | 31.2 µg/mL (≈ 154 µM) | > 10 µg/mL | > 250 µg/mL | 62.5 µg/mL (≈ 308 µM) | MIC (Candida tropicalis): 15.6 µg/mL (≈ 76.9 µM); MIC (Aspergillus flavus): 31.2 µg/mL (≈ 154 µM); MFC (Candida albicans): 62.5 µg/mL (≈ 308 µM); MIC (Candida albicans): 15.6 µg/mL (≈ 76.9 µM) |
